Experimental data: ChEMBL document CHEMBL3526002, “Tissue distribution and identification of radioactivity components at elimination phase after oral administration of [¹⁴C]CS-1036, an α-amylase inhibitor, to rats” (Drug Metab Dispos, 2013)

How the values were obtained:
[1] = Drug uptake in albino F344/DuCrlCrlj rat skeletal muscle at 5 mg/kg, po after 4 hrs by liquid scintillation counting; type: ADME, organism-based, Muscle tissue; parameters: dose 5 mg/kg, dosed compound name [14C]CS-1036, route oral; conditions: in vivo
[2] = Drug uptake in albino F344/DuCrlCrlj rat pituitary gland at 5 mg/kg, po after 24 hrs by liquid scintillation counting; type: ADME, organism-based; parameters: dose 5 mg/kg, dosed compound name [14C]CS-1036, route oral; conditions: in vivo
Pancreas [3] = experiment: Drug uptake in albino F344/DuCrlCrlj rat pancreas assessed as ng equivalent of CS-1036 at 5 mg/kg, po after 168 hrs by liquid scintillation counting; type: ADME, organism-based; parameters: dose 5 mg/kg, dosed compound name [14C]CS-1036, route oral; conditions: in vivo
Plasma = experiment: Drug metabolism in albino F344/DuCrlCrlj rat plasma protein assessed as unbound parent compound and metabolite M1 level at 10 mg/kg, po administered for 5 days by liquid scintillation counting; type: ADME, organism-based; parameters: dose 10 mg/kg, dosed compound name [14C]CS-1036, route oral; conditions: in vivo, 120 h
How it was run: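 Male F344/DuCrlCrlj rats (n = 3) received oral [14C]CS-1036 at 10 mg/kg/day for 5 days at 24-h intervals, with food freely available. Plasma was taken from the abdominal aorta 24 h after the fifth dose and pooled. It was precipitated with acetonitrile, and the pellets were washed with 0.4 M TCA, 80% methanol and 30% ether/ethanol until washes were below twice background. Pellets were HCl-hydrolysed, and recovered radioactivity was counted by LSC.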

[4] = Drug uptake in albino F344/DuCrlCrlj rat testis at 5 mg/kg, po after 24 hrs by liquid scintillation counting; type: ADME, organism-based; parameters: dose 5 mg/kg, dosed compound name [14C]CS-1036, route oral; conditions: in vivo
Large intestine = experiment: Drug uptake in albino F344/DuCrlCrlj rat large intestine assessed as ng equivalent of CS-1036 at 5 mg/kg, po after 4 hrs by liquid scintillation counting; type: ADME, organism-based; parameters: dose 5 mg/kg, dosed compound name [14C]CS-1036, route oral; conditions: in vivo
[5] = Drug uptake in albino F344/DuCrlCrlj rat brown fat assessed as ng equivalent of CS-1036 at 5 mg/kg, po after 24 hrs by liquid scintillation counting; type: ADME, organism-based, Brown adipose tissue; parameters: dose 5 mg/kg, dosed compound name [14C]CS-1036, route oral; conditions: in vivo
Thymus = experiment: Drug uptake in albino F344/DuCrlCrlj rat thymus assessed as ng equivalent of CS-1036 at 5 mg/kg, po after 1 hr by liquid scintillation counting; type: ADME, organism-based; parameters: dose 5 mg/kg, dosed compound name [14C]CS-1036, route oral; conditions: in vivo
[6] = Drug uptake in albino F344/DuCrlCrlj rat urinary bladder assessed as ng equivalent of CS-1036 at 5 mg/kg, po after 72 hrs by liquid scintillation counting; type: ADME, organism-based; parameters: dose 5 mg/kg, dosed compound name [14C]CS-1036, route oral; conditions: in vivo
Stomach [7] = experiment: Drug uptake in albino F344/DuCrlCrlj rat stomach assessed as ng equivalent of CS-1036 at 5 mg/kg, po after 4 hrs by liquid scintillation counting; type: ADME, organism-based; parameters: dose 5 mg/kg, dosed compound name [14C]CS-1036, route oral; conditions: in vivo
Liver = experiment: Drug uptake in albino F344/DuCrlCrlj rat liver assessed as ng equivalent of CS-1036 at 5 mg/kg, po after 4 hrs by liquid scintillation counting; type: ADME, organism-based; parameters: dose 5 mg/kg, dosed compound name [14C]CS-1036, route oral; conditions: in vivo
Adrenal gland [8] = experiment: Drug uptake in albino F344/DuCrlCrlj rat adrenal gland at 5 mg/kg, po after 336 hrs by liquid scintillation counting; type: ADME, organism-based; parameters: dose 5 mg/kg, dosed compound name [14C]CS-1036, route oral; conditions: in vivo
Stomach [9] = experiment: Drug uptake in albino F344/DuCrlCrlj rat stomach at 5 mg/kg, po after 24 hrs by liquid scintillation counting; type: ADME, organism-based; parameters: dose 5 mg/kg, dosed compound name [14C]CS-1036, route oral; conditions: in vivo
Adrenal gland [10] = experiment: Drug uptake in albino F344/DuCrlCrlj rat adrenal gland at 5 mg/kg, po after 4 hrs by liquid scintillation counting; type: ADME, organism-based; parameters: dose 5 mg/kg, dosed compound name [14C]CS-1036, route oral; conditions: in vivo
[11] = Drug uptake in albino F344/DuCrlCrlj rat fat at 5 mg/kg, po after 72 hrs by liquid scintillation counting; type: ADME, organism-based, Adipose tissue; parameters: dose 5 mg/kg, dosed compound name [14C]CS-1036, route oral; conditions: in vivo
How it was run: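 Male F344/DuCrlCrlj rats (bought at 7 weeks, acclimatized 5–6 days; 159–167 g; n = 3 per time point) received a single oral dose of [14C]CS-1036 at 5 mg/kg. White adipose tissue was collected after abdominal aortic bleeding at 1, 4, 8, 24, 72, 168 or 336 h. Samples were counted by LSC with external-standard efficiency correction. Results were converted to ng equivalents per g from specific activity and sample weight.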

Blood = experiment: Drug uptake in albino F344/DuCrlCrlj rat blood assessed as ng equivalent of CS-1036 at 5 mg/kg, po after 336 hrs by liquid scintillation counting; type: ADME, organism-based; parameters: dose 5 mg/kg, dosed compound name [14C]CS-1036, route oral; conditions: in vivo
How it was run: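 Male F344/DuCrlCrlj rats (159–167 g; n = 3 per time point) received a single oral dose of [14C]CS-1036 at 5 mg/kg. Blood was taken from the abdominal aorta at 1, 4, 8, 24, 72, 168 and 336 h. Radioactivity was counted by LSC with external-standard efficiency correction. Results were converted to ng equivalent of CS-1036/ml using specific activity and sample volume, and reported as mean + S.D.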

[12] = Drug uptake in albino F344/DuCrlCrlj rat trachea at 5 mg/kg, po after 24 hrs by liquid scintillation counting; type: ADME, organism-based; parameters: dose 5 mg/kg, dosed compound name [14C]CS-1036, route oral; conditions: in vivo
Pancreas [13] = experiment: Drug uptake in albino F344/DuCrlCrlj rat pancreas assessed as ng equivalent of CS-1036 at 5 mg/kg, po after 8 hrs by liquid scintillation counting; type: ADME, organism-based; parameters: dose 5 mg/kg, dosed compound name [14C]CS-1036, route oral; conditions: in vivo
Adrenal gland [14] = experiment: Drug uptake in albino F344/DuCrlCrlj rat adrenal gland at 5 mg/kg, po after 72 hrs by liquid scintillation counting; type: ADME, organism-based; parameters: dose 5 mg/kg, dosed compound name [14C]CS-1036, route oral; conditions: in vivo
Spleen = experiment: Drug uptake in albino F344/DuCrlCrlj rat spleen at 5 mg/kg, po after 1 hr by liquid scintillation counting; type: ADME, organism-based; parameters: dose 5 mg/kg, dosed compound name [14C]CS-1036, route oral; conditions: in vivo
Small intestine [15] = experiment: Drug uptake in albino F344/DuCrlCrlj rat small intestine assessed as ng equivalent of CS-1036 at 5 mg/kg, po after 24 hrs by liquid scintillation counting; type: ADME, organism-based; parameters: dose 5 mg/kg, dosed compound name [14C]CS-1036, route oral; conditions: in vivo
[16] = Drug uptake in albino F344/DuCrlCrlj rat epididymis assessed as ng equivalent of CS-1036 at 5 mg/kg, po after 168 hrs by liquid scintillation counting; type: ADME, organism-based; parameters: dose 5 mg/kg, dosed compound name [14C]CS-1036, route oral; conditions: in vivo
Cerebrum [17] = experiment: Drug uptake in albino F344/DuCrlCrlj rat cerebrum at 5 mg/kg, po after 8 hrs by liquid scintillation counting; type: ADME, organism-based; parameters: dose 5 mg/kg, dosed compound name [14C]CS-1036, route oral; conditions: in vivo
How it was run: (§1)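 Single oral [14C]CS-1036 at 5 mg/kg was given to male rats (159–167 g; n = 3). Cerebrum was collected after aortic bleeding at 1, 4, 8, 24, 72, 168 or 336 h, weighed, and homogenized in 2 volumes of saline. A 0.5 ml aliquot was solubilized in Soluene-350 and counted by LSC with external-standard correction. Results are in ng equivalent/g tissue from specific activity and sample weight.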

Adrenal gland [18] = experiment: Drug uptake in albino F344/DuCrlCrlj rat adrenal gland assessed as ng equivalent of CS-1036 at 5 mg/kg, po after 1 hr by liquid scintillation counting; type: ADME, organism-based; parameters: dose 5 mg/kg, dosed compound name [14C]CS-1036, route oral; conditions: in vivo
Small intestine [19] = experiment: Drug uptake in albino F344/DuCrlCrlj rat small intestine at 5 mg/kg, po after 168 hrs by liquid scintillation counting; type: ADME, organism-based; parameters: dose 5 mg/kg, dosed compound name [14C]CS-1036, route oral; conditions: in vivo
Cerebrum [20] = experiment: Drug uptake in albino F344/DuCrlCrlj rat cerebrum assessed as ng equivalent of CS-1036 at 5 mg/kg, po after 4 hrs by liquid scintillation counting; type: ADME, organism-based; parameters: dose 5 mg/kg, dosed compound name [14C]CS-1036, route oral; conditions: in vivo; how it was run: as §1
Kidney = experiment: Drug uptake in albino F344/DuCrlCrlj rat kidney assessed as ng equivalent of CS-1036 at 5 mg/kg, po after 1 hr by liquid scintillation counting; type: ADME, organism-based; parameters: dose 5 mg/kg, dosed compound name [14C]CS-1036, route oral; conditions: in vivo
Adrenal gland [21] = experiment: Drug uptake in albino F344/DuCrlCrlj rat adrenal gland assessed as ng equivalent of CS-1036 at 5 mg/kg, po after 8 hrs by liquid scintillation counting; type: ADME, organism-based; parameters: dose 5 mg/kg, dosed compound name [14C]CS-1036, route oral; conditions: in vivo
Zone of skin = experiment: Drug uptake in albino F344/DuCrlCrlj rat skin assessed as ng equivalent of CS-1036 at 5 mg/kg, po after 8 hrs by liquid scintillation counting; type: ADME, organism-based; parameters: dose 5 mg/kg, dosed compound name [14C]CS-1036, route oral; conditions: in vivo
Harderian gland = experiment: Drug uptake in albino F344/DuCrlCrlj rat harderian gland at 5 mg/kg, po after 24 hrs by liquid scintillation counting; type: ADME, organism-based; parameters: dose 5 mg/kg, dosed compound name [14C]CS-1036, route oral; conditions: in vivo

C[C@H]1O[C@@H](O[C@H]2[C@H](O)[C@@H](O)[C@@H](O[14C@H]3[14C@H](O)[14CH2]N[14C@@H]3[14CH2]O)O[C@@H]2CO)[C@H](O)[C@@H](O)[C@@H]1O
Radiolabel recovery [1]: 41.4 ngequiv/g
Radiolabel recovery [2]: 70.8 ngequiv/g
Radiolabel recovery (Pancreas [3]): 5.8 ngequiv/g
Radiolabel recovery (Plasma): 11.3%
Radiolabel recovery [4]: 31.4 ngequiv/g
Radiolabel recovery (Large intestine): 6620 ngequiv/g
Radiolabel recovery [5]: 63 ngequiv/g
Radiolabel recovery (Thymus): 2.1 ngequiv/g
Radiolabel recovery [6]: 6.8 ngequiv/g
Radiolabel recovery (Stomach [7]): 41 ngequiv/g
Radiolabel recovery (Liver): 93 ngequiv/g
Radiolabel recovery (Adrenal gland [8]): 19.5 ngequiv/g
Radiolabel recovery (Stomach [9]): 118 ngequiv/g
Radiolabel recovery (Adrenal gland [10]): 33.3 ngequiv/g
Radiolabel recovery [11]: 194 ngequiv/g
Radiolabel recovery (Blood): 0.2 ngequiv/ml
Radiolabel recovery [12]: 43.2 ngequiv/g
Radiolabel recovery (Pancreas [13]): 71 ngequiv/g
Radiolabel recovery (Adrenal gland [14]): 99.7 ngequiv/g
Radiolabel recovery (Spleen): 65.6 ngequiv/g
Radiolabel recovery (Small intestine [15]): 7.5 ngequiv/g
Radiolabel recovery [16]: 8.2 ngequiv/g
Radiolabel recovery (Cerebrum [17]): 9.08 ngequiv/g
Radiolabel recovery (Adrenal gland [18]): 3.3 ngequiv/g
Radiolabel recovery (Small intestine [19]): 13 ngequiv/g
Radiolabel recovery (Cerebrum [20]): 1.4 ngequiv/g
Radiolabel recovery (Kidney): 102 ngequiv/g
Radiolabel recovery (Adrenal gland [21]): 66.9 ngequiv/g
Radiolabel recovery (Zone of skin): 71.6 ngequiv/g
Radiolabel recovery (Harderian gland): 290 ngequiv/g
